Assay results as given in PMC12107431 (Nucleic Acids Research, 2025).
Several values for one entry are separate records, joined by “and”; a condition that tells them apart may be missing. Equal entries are not always repeated. No end group written: not given here.

B1: ETO2-NHR3-4 (NHR3 and NHR4 domains of human ETO2, residues 480-597) (domain or fragment, UniProt O75081 480-597, looked up)
chain: GYVPEDIWRKAEEAVNEVKRQAMSELQKAVSDAERKAHELITTERAKMERALAEAKRQASEDALTVINQQEDSSESCWNCGRKASETCSGCNAARYCGSFCQHRDWEKHHHVCGQSLQ
B3: (M)PPPLx4 (GATAD2A residues 177-284, four polyproline-leucine motifs) (peptide, UniProt Q86YP4 177-284, looked up)
chain: QKPTGSVGSTVTTPPPLVRGTQNIPAGKPSLQTSSARMPGSVIPPPLVRGGQQASSKLGPQASSQVVMPPLVRGAQQIHSIRQHSSTGPPPLLLAPRASVPSVQIQGQ

Assays:
ETO2-NHR4 [1] = target: T1, ETO2-NHR4 (Homo sapiens, UniProt O75081); experiment: 15N-HSQC chemical shift perturbation titration; format: binding
T1 sequence (O75081 551-597): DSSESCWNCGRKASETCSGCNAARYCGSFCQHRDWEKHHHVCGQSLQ

NHR3 domain of ETO = conditions: PKA (RIIα) binding to NHR3 domain of ETO; cited from earlier work
ETO2-NHR3-4 [2] = experiment: ITC with ETO2-NHR3-4 in the presence of PKA; format: binding, human; conditions: ITC KD with vs without PKA (RIIα)
Outline: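 ETO2-NHR3-4 (50 μM) is premixed at a 2:1 molar ratio with PKA (RII)α residues 1–45 (100 μM), both bacterially expressed and purified by Ni affinity, TEV cleavage and size exclusion. N-CoRx2A or PPPLx2A peptide (250 μM) is titrated in: 20 × 2 μL injections 180 s apart at 25 °C, in 25 mM Bis-Tris pH 7.2, 100 mM NaCl, 1 mM DTT, 50 μM ZnSO4. KD is fitted by software and reported as mean ± SD of two runs.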

SEC-MALS = target: the molecule itself; experiment: SEC-MALS
[3] = target: B1; experiment: ITC
ETO2-NHR4 [4] = target: T1, ETO2-NHR4; experiment: Isothermal titration calorimetry; format: binding; conditions: all four motifs vs single motifs
ETO2-NHR3-4 [5] = experiment: Isothermal titration calorimetry; format: binding, human; conditions: ITC KD ratio
[6] = target: B1; experiment: ITC; remark: listed apart in the source
[7] = target: B3; experiment: ITC

## KYGASSQVVMPPLVRGAQQ-NH2 [MPPL-3]
ETO2-NHR4 [1]
  Kd: 249 ± 3 µM

## PKA (RIIα): cAMP-dependent protein kinase type II-alpha regulatory subunit; residues 1–45 used here
NHR3 domain of ETO
  Kd: 0.128 µM

## PPPLx2A: bacterially expressed GATAD2A residues 177–235, first two motifs (QKPTGSVGSTVTTPPPLVRGTQNIPAGKPSLQTSSARMPGSVIPPPLVRGGQQASSKLG; also: C-terminal Twin-Strep-tag, state not given here)
ETO2-NHR3-4 [2]
  reduction of affinity for ETO2-NHR3-4 by PKA (RIIα): approximately 10 fold

## B1
SEC-MALS
  stoichiometry N: 2 and 4

B2: ETO2-NHR3-4 (V497I/A501L) (domain or fragment, human, UniProt O75081 480-597, looked up)
chain: GYVPEDIWRKAEEAVNEIKRQLMSELQKAVSDAERKAHELITTERAKMERALAEAKRQASEDALTVINQQEDSSESCWNCGRKASETCSGCNAARYCGSFCQHRDWEKHHHVCGQSLQ
SEC-MALS
  stoichiometry N: 4

## B3
[3]
  Kd: 3 µM

B4: (M)PPPLx4: bacterially expressed GATAD2A residues 177–284 with four (M)PPPL motifs and C-terminal Twin-Strep-tag (protein)
chain: QKPTGSVGSTVTTPPPLVRGTQNIPAGKPSLQTSSARMPGSVIPPPLVRGGQQASSKLGPQASSQVVMPPLVRGAQQIHSIRQHSSTGPPPLLLAPRASVPSVQIQGQ
modifications: left off: thioredoxin, N-terminal, cleaved | His6, N-terminal, cleaved | Twin-Strep-tag, C-terminal, state not stated
ETO2-NHR4 [4]
  increase of binding affinity compared to the individual binding sites: up to 10 fold
ETO2-NHR3-4 [5]
  increase of binding affinity with ETO2-NHR3-4 compared to the NHR4 domain alone: 10 fold

B5: PPPLx2A (GATAD2A residues 177-235, first two motifs) (peptide, UniProt Q86YP4 177-235, looked up)
chain: QKPTGSVGSTVTTPPPLVRGTQNIPAGKPSLQTSSARMPGSVIPPPLVRGGQQASSKLG
[3]
  Kd: 6 µM
[6]
  KD in the presence of PKA (RIIα): 50 µM

## DSSESCWNCGRKASETCSGCNAARYCGSFCQHRDWEKHHHVCGQSLQ (domain or fragment, UniProt O75081 551-597, looked up) [ETO2-NHR4 (NHR4 domain of human ETO2, residues 551-597)]
[7]
  Kd: 30 µM
